Results from ChEMBL document CHEMBL1687687, “Identification of a New Series of STAT3 Inhibitors by Virtual Screening” (ACS Med Chem Lett, 2010).

Assays:
Assay type in all cases: cell-based
[1] = molecular target: T1, Signal transducer and activator of transcription 3 (Homo sapiens, UniProt P40763); assay: Inhibition of STAT3 transcriptional activity in human HeLa cells at 100 uM by luciferase reporter gene assay
Outline: (§1)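 STAT3-dependent luciferase reporter gene assay in HeLa cells. Activity is reported as percent inhibition at a single 100 μM concentration, or as an IC50.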

[2] = molecular target: T1, Signal transducer and activator of transcription 3; assay: Inhibition of STAT3 transcriptional activity in human HeLa cells by luciferase reporter gene assay; outline: as §1
[3] = molecular target: T1, Signal transducer and activator of transcription 3; assay: Inhibition of STAT3 dimerization transfected in HEK293 cells at 100 uM after 24 hrs followed by 1 hr stimulation with 50 ng/ml IL-6 by FRET assay; conditions: 10 uM, in the assay text read “at 10 uM” for “at 100 uM”
Outline: (§2)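 Cell-based FRET dimerization read-out in HEK293 cells co-expressing STAT3-CFP and STAT3-YFP. Cells were pretreated with compound before IL-6 stimulation, and the FRET signal from the STAT3–STAT3 interaction was measured. Values are given as percent inhibition of the signal.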

[4] = molecular target: T1, Signal transducer and activator of transcription 3; assay: Inhibition of STAT3 dimerization transfected in HEK293 cells at 50 uM after 24 hrs followed by 1 hr stimulation with 50 ng/ml IL-6 by FRET assay; outline: as §2

T1 sequence (P40763 whole entry): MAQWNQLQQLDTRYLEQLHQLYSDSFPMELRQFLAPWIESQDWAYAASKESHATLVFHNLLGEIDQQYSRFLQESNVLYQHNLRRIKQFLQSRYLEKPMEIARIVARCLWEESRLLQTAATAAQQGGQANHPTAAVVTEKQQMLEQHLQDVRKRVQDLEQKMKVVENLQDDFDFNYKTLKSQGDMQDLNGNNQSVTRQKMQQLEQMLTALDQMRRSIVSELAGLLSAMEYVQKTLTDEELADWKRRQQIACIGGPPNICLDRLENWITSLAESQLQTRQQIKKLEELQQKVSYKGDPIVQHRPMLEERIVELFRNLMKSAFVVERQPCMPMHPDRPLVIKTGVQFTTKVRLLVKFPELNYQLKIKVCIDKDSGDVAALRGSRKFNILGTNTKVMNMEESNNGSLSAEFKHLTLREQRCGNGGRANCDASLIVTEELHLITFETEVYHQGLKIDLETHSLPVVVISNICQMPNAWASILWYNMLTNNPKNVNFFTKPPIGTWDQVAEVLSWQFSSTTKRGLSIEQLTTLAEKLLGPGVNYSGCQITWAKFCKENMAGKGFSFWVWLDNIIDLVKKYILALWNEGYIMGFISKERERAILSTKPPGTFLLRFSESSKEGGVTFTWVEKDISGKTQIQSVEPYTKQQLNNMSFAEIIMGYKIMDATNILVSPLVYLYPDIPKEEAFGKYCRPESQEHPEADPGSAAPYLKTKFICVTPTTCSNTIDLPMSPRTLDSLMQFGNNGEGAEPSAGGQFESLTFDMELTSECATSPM

SMILES	inhibition [1] [%]	IC50 [2] [µM]	inhibition [3] [%]	inhibition [4] [%]
O=C(Nc1nnc(-c2ccc(Cl)cc2)o1)c1cc(-c2ccccc2)nc2ccccc12	115	61		
O=C(Nc1nnc(-c2ccoc2)o1)c1cc(-c2ccccc2)nc2ccccc12	103	72	8	55
Cc1nnc(NC(=O)c2cc(-c3ccccc3)nc3ccccc23)o1	14			
O=C(Nc1nnc(-c2cccs2)o1)c1cc(-c2ccccc2)nc2ccccc12	86	75	36	56
O=C(Nc1nnc(-c2ccco2)s1)c1cc(-c2ccccc2)nc2ccccc12	26			
O=C(Nc1nnc(-c2ccccc2Cl)o1)c1cc(-c2ccccc2)nc2ccccc12	5			
CCOC(=O)c1nnc(NC(=O)c2cc(-c3ccccc3)nc3ccccc23)o1	38			

Continued, values first:

inhibition [1] [%]	IC50 [2] [µM]	inhibition [3] [%]	inhibition [4] [%]	SMILES
91	63	18	56	O=C(Nc1nnc(-c2ccco2)o1)c1cc(-c2cccs2)nc2ccccc12
129	66			O=C(Nc1nnc(-c2ccco2)o1)c1cc(-c2ccco2)nc2ccccc12
-5		-2	-4	O=C(Nc1nnc(-c2ccco2)o1)c1ccnc2ccccc12
